Experimental data as given in ChEMBL document CHEMBL1156767, “Indol-3-ylcycloalkyl ketones: effects of N1 substituted indole side chain variations on CB(2) cannabinoid receptor activity” (J Med Chem, 2010).

Key:
[1] = target: T1, Cannabinoid receptor 2 (Homo sapiens, UniProt P34972); experiment: Displacement of [3H]CP-55940 from human recombinant CB2 receptor expressed in HEK293 cells; type: cell-based
[2] = target: T2, Cannabinoid receptor 2 (Rattus norvegicus, UniProt Q9QZN9); experiment: Agonist activity at rat CB2 receptor assessed as inhibition of forskolin-induced cAMP production by cell based assay; type: functional
T2 sequence (Q9QZN9 whole entry): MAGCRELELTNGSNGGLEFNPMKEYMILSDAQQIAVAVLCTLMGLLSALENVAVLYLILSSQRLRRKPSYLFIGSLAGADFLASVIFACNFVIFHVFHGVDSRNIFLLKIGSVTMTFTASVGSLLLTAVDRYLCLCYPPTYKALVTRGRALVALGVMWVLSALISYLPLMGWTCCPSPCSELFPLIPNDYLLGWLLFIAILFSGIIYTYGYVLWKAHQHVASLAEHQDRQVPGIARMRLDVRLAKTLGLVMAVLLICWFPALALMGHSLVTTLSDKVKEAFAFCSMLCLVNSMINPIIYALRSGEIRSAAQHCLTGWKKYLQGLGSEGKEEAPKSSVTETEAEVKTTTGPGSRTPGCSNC

[3] = target: T1, Cannabinoid receptor 2; experiment: Agonist activity at human recombinant CB2 receptor expressed in HEK293 cells assessed as inhibition of forskolin-induced cAMP production; type: functional, cell-based
[4] = target: T3, Cannabinoid receptor 2 (Rattus norvegicus) (UniProt Q9QZN9); experiment: Agonist activity at rat CB2 receptor assessed as inhibition of forskolin-induced cAMP production by cell based assay relative to CP-55940; type: functional; design: concentration or dose not given beside the values
T3 sequence (whole entry): T2 sequence (Q9QZN9 whole entry)
Summary of the method: (§1)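 Cyclase assay on cell suspensions (HitHunter cAMP kit): varying test ligand concentrations or CP-55,940 positive control incubated 20 min at 37 °C with a fixed forskolin concentration (lower for rat CB2 than for human CB2 and rat CB1) in D-PBS with 0.01% BSA. Lysis buffer was then added and luminescence read. Response is given as percent of the CP-55,940 response.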

[5] = target: T1, Cannabinoid receptor 2; experiment: Agonist activity at human recombinant CB2 receptor expressed in HEK293 cells coexpressing Galphaq/o5 assessed as calcium mobilization by FLIPR assay relative to CP-55940; type: functional, cell-based
Summary of the method: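 HEK cells stably coexpressing human CB2 and chimeric Gαq/o5 were seeded at 75 000 cells/well the day before and loaded with no-wash calcium dye. […] Mean ± SEM, ≥3 experiments in duplicate.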

[6] = target: Cannabinoid receptor 1 (Rattus norvegicus, UniProt P20272); experiment: Agonist activity at rat CB1 receptor assessed as inhibition of forskolin-induced cAMP production by cell based assay; type: functional
[7] = target: T4, Cannabinoid receptor 1 (Homo sapiens, UniProt P21554); experiment: Agonist activity at human recombinant CB1 receptor expressed in CHO cells assessed as inhibition of forskolin-induced cAMP production; type: functional, cell-based
[8] = target: Cannabinoid receptor 1 (Rattus norvegicus) (UniProt P20272); experiment: Agonist activity at rat CB1 receptor assessed as inhibition of forskolin-induced cAMP production by cell based assay relative to CP-55940; type: functional; design: scale not given: the % may be the effect or the level left; summary of the method: as §1
[9] = organism: Homo sapiens; experiment: Selectivity ratio of Ki for human recombinant CB1 receptor to Ki for human recombinant CB2 receptor
Summary of the method: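 Membranes were from HEK cells stably expressing human CB2 and CHO cells stably expressing human CB1. Competition was run against 0.5 nM [3H]CP-55,940 in 50 mM Tris-HCl pH 7.4, 2.5 mM EDTA, 5 mM MgCl2, 0.05% fatty-acid-free BSA, for 90 min at 30 °C, then filtered. Nonspecific binding was set with 10 μM unlabeled CP-55,940. Ki came from one-site fits. Mean ± SEM, ≥3 experiments in duplicate.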

[10] = target: T4, Cannabinoid receptor 1; experiment: Displacement of [3H]CP-55940 from human recombinant CB1 receptor expressed in CHO cells; type: cell-based
[11] = target: T1, Cannabinoid receptor 2; experiment: Agonist activity at human recombinant CB2 receptor expressed in HEK293 cells assessed as inhibition of forskolin-induced cAMP production relative to CP-55940; type: functional, cell-based; design: scale not given: the % may be the effect or the level left; summary of the method: as §1
[12] = target: T1, Cannabinoid receptor 2; experiment: Agonist activity at human recombinant CB2 receptor expressed in HEK293 cells coexpressing Galphaq/o5 assessed as calcium mobilization by FLIPR assay; type: functional, cell-based
Summary of the method: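 HEK cells stably coexpressing human CB2 and chimeric Gαq/o5 were seeded at 75 000 cells/well the day before and loaded with no-wash calcium dye. Mean ± SEM, ≥3 experiments in duplicate.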

T4 sequence (P21554 whole entry): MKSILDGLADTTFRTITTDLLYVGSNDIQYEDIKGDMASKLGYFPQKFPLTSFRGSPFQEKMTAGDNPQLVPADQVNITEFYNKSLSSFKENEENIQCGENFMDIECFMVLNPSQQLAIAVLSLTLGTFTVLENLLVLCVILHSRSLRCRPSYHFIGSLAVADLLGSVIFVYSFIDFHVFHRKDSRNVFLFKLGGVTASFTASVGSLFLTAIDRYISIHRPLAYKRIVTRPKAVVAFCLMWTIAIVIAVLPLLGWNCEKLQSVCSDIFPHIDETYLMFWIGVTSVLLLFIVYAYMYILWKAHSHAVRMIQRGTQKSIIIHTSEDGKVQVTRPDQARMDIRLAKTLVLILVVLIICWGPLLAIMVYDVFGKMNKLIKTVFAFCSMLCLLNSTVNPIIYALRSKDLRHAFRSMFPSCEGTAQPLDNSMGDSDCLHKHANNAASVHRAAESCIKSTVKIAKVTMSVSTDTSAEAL
T1 sequence (P34972 whole entry): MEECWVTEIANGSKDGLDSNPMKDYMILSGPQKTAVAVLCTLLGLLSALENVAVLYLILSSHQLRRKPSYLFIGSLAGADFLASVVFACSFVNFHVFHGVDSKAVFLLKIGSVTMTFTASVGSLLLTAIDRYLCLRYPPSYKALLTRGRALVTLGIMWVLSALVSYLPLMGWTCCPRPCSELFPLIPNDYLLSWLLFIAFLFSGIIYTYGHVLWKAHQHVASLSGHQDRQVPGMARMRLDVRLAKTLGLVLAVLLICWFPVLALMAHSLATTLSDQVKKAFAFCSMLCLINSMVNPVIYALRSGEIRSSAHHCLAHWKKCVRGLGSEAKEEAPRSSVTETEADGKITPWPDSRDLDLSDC
Chain of Cannabinoid receptor 1 (Rattus norvegicus) (P20272 whole entry): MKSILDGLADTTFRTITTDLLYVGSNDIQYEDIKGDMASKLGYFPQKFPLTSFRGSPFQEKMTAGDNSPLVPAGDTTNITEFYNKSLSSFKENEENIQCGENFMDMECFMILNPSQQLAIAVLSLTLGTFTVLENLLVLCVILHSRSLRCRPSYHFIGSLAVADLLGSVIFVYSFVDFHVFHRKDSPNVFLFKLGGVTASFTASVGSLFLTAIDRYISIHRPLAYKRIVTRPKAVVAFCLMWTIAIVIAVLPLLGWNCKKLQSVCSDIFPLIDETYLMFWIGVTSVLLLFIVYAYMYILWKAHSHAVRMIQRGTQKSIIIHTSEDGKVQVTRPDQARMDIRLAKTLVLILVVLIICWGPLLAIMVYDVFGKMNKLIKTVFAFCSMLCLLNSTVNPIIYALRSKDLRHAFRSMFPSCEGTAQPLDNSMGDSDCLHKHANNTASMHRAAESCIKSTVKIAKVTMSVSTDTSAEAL
Chain of Cannabinoid receptor 1 (Rattus norvegicus, UniProt P20272) (P20272 whole entry): as above

| SMILES | Ki ([1]; read-out: Ki) | EC50 [2] | EC50 [3] | Activity [4] | Activity [5] | EC50 [6] | EC50 [7] | Activity [8] | Ratio Ki [9] | Ki ([10]; read-out: Ki) | Ki ([10]; read-out: pKi (converted)) | Activity [11] | EC50 [12] | Ki ([1]; read-out: pKi (converted)) |
| --- | --- | --- | --- | --- | --- | --- | --- | --- | --- | --- | --- | --- | --- | --- |
| CC1(C)C(C(=O)c2cn(CCCCO)c3ccccc23)C1(C)C | 2.2 nM | 4.4 nM | 2.1 nM | 104% | 105% | 2080 nM | 1880 nM | 113% | > 2500 | > 5600 nM | > 5620 nM | 100% | 8 nM | – |
| CC1(C)C(C(=O)c2cn(CC3CCOCC3)c3ccccc23)C1(C)C | – | 0.17 nM | 2.7 nM | 93% | – | – | – | 91% | – | – | – | 103% | – | – |
| CC1(C)C(C(=O)c2cn(CCN3CCOCC3)c3ccccc23)C1(C)C | 4.6 nM | 1.6 nM | 0.52 nM | 70% | – | 248 nM | – | 97% | – | – | – | 78% | 16 nM | – |
| Cc1c(C(=O)c2cccc3ccccc23)c2cccc3c2n1[C@H](CN1CCOCC1)CO3 | – | – | – | 46% | – | – | – | 108% | – | – | – | – | – | – |
| CC1(C)C(C(=O)c2cn(CCc3nsc(Cl)n3)c3ccccc23)C1(C)C | 8.3 nM | – | – | – | 97% | – | – | – | 506 | 4200 nM | – | – | 109 nM | – |
| CC1(C)C(C(=O)c2cn(CCO)c3ccccc23)C1(C)C | 56 nM | – | – | – | 85% | – | – | – | > 179 | > 10000 nM | – | – | 440 nM | – |
| O=C(c1cn(CC2CCOCC2)c2ccccc12)C12CC3CC(CC1C3)C2 | 2.1 nM | – | – | – | 93% | – | – | – | 35 | 73 nM | – | – | 7 nM | – |
| CC1(C)C(C(=O)c2cn(CCc3cccs3)c3ccccc23)C1(C)C | 2.8 nM | – | – | – | 86% | – | – | – | 250 | 700 nM | – | – | 96 nM | – |
| CC1(C)C(C(=O)c2cn(CC3CCOC3)c3ccccc23)C1(C)C (centres undefined) | 0.14 nM | – | – | – | 102% | – | – | – | 4500 | 630 nM | – | – | 6 nM | 0.49 nM |
| CC1(C)C(C(=O)c2cn(CCN3CCOC3=O)c3ccccc23)C1(C)C | 0.18 nM | 0.07 nM | 0.97 nM | 99% | 81% | – | 3590 nM | – | 1940 | 350 nM | – | 114% | 2 nM | – |
| CN(C)CCn1cc(C(=O)C2C(C)(C)C2(C)C)c2ccccc21 | 1.9 nM | – | – | – | 105% | – | – | – | > 5260 | > 10000 nM | – | – | 35 nM | – |
| COCCCn1cc(C(=O)C2C(C)(C)C2(C)C)c2ccccc21 | 1.3 nM | – | – | – | 108% | – | – | – | 508 | 660 nM | – | – | 26 nM | – |
| CN1CCCCC1Cn1cc(C(=O)C2C(C)(C)C2(C)C)c2ccccc21 (centres undefined) | 0.48 nM | – | – | – | 48% | – | – | – | 11 | 5.5 nM | – | – | 628 nM | – |
| CC1(C(=O)c2cn(CC3CCOCC3)c3ccccc23)CC(F)(F)C1(F)F (centres undefined) | 47 nM | – | – | – | 46% | – | – | – | 31 | 1450 nM | – | – | 197 nM | – |
| CC1(C)C(C(=O)c2cn(CCN3CCCCC3)c3ccccc23)C1(C)C | 2.3 nM | – | – | – | 93% | – | – | – | 242 | 556 nM | – | – | 56 nM | – |
| O=C(c1cn(CCN2CCOCC2)c2ccccc12)C1CCCCCC1 | 11 nM | – | – | – | 48% | – | – | – | 33 | 362 nM | – | – | 31 nM | – |
